How the values were obtained:
Mus musculus [1] = assay: Hematotoxicity in B6D2F1 mouse assessed as platelet count at 40 mg/kg, po; assay type: organism-based; parameters: dose 40 mg/kg, route oral; conditions: in vivo
HCT-15 = assay: Antiproliferative activity against HCT15 cells after 72 hrs by MTT assay; assay type: functional, cell-based, Homo sapiens; conditions: hct-15
Method in brief: (§1)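 Cells cultured with each compound for three days; growth then read by the MTT colorimetric assay and reported as IC50 (µM).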

Mus musculus [2] = assay: Hematotoxicity in B6D2F1 mouse assessed as RBC count at 20 mg/kg, po; assay type: organism-based; parameters: dose 20 mg/kg, route oral; conditions: in vivo
L1210 [3] = assay: Antitumor activity in L1210 cells xenografted B6D2F1 mouse at 10 mg/kg, ip relative to control; assay type: functional; conditions: route intraperitoneal
Method in brief: (§2)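 Mice grafted with L1210 leukaemia cells on day 0, then dosed i.p. four times weekly on days 1-4 and 8-11. Five mice per group. Outcome is %T/C, the median survival of treated over control. Kruskal-Wallis test followed by Dunn comparisons against control.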

Mus musculus [4] = assay: Hematotoxicity in B6D2F1 mouse assessed as RBC count at 10 mg/kg, iv; assay type: organism-based; parameters: dose 10 mg/kg; conditions: in vivo
MCF7 = assay: Antiproliferative activity against MCF7 cells after 72 hrs by MTT assay; assay type: functional, cell-based, Homo sapiens; conditions: mcf7; method in brief: as §1
L1210 [5] = assay: Antitumor activity in L1210 cells xenografted B6D2F1 mouse at 20 mg/kg, ip relative to control; assay type: functional; conditions: route intraperitoneal; method in brief: as §2
Mus musculus [6] = assay: Hematotoxicity in B6D2F1 mouse assessed as RBC count at 10 mg/kg, po; assay type: organism-based; parameters: dose 10 mg/kg, route oral; conditions: in vivo
Mus musculus [7] = assay: Hematotoxicity in B6D2F1 mouse assessed as platelet count at 10 mg/kg, po; assay type: organism-based; parameters: dose 10 mg/kg, route oral; conditions: in vivo
Mus musculus [8] = assay: Hematotoxicity in B6D2F1 mouse assessed as WBC count at 40 mg/kg, po; assay type: organism-based; parameters: dose 40 mg/kg, route oral; conditions: in vivo
Mus musculus [9] = assay: Hematotoxicity in B6D2F1 mouse assessed as platelet count at 5 mg/kg, iv; assay type: organism-based; parameters: dose 5 mg/kg, route intravenous; conditions: in vivo
Mus musculus [10] = assay: Hematotoxicity in B6D2F1 mouse assessed as RBC count at 40 mg/kg, po; assay type: organism-based; parameters: dose 40 mg/kg, route oral; conditions: in vivo
[11] = Antiproliferative activity against U373MG cells after 72 hrs by MTT assay; assay type: functional, cell-based, Homo sapiens, U-373MG ATCC; conditions: u-373mg atcc; method in brief: as §1
Mus musculus [12] = assay: Hematotoxicity in ip dosed B6D2F1 mouse assessed as decrease in RBC count; assay type: organism-based; conditions: in vivo
Method in brief: (§3)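 Healthy female B6D2F1 mice, 10 per group, dosed i.p. three times weekly for five weeks at two dose levels set relative to MTD. Vehicle DMSO/saline 5:95 v/v. Killed 3 days after the last dose; blood platelet, RBC and WBC counts taken with a Coulter counter.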

Mus musculus [13] = assay: Hematotoxicity in B6D2F1 mouse assessed as platelet count at 20 mg/kg, po; assay type: organism-based; parameters: dose 20 mg/kg, route oral; conditions: in vivo
LoVo = assay: Antiproliferative activity against LoVo cells after 72 hrs by MTT assay; assay type: functional, cell-based, Homo sapiens; conditions: lovo; method in brief: as §1
Mus musculus [14] = assay: Hematotoxicity in ip dosed B6D2F1 mouse assessed as decrease in platelet count; assay type: organism-based; conditions: in vivo; method in brief: as §3
[15] = Toxicity in ip dosed B6D2F1 mouse; assay type: organism-based; conditions: in vivo
Method in brief: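 Acute MTD was set by a single i.p. dose to groups of three healthy female B6D2F1 mice, at 2.5, 5, 10, 20, 40, 80 and 160 mg/kg. The MTD is the dose just below the lowest dose that killed at least one mouse.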

[16] = Antiproliferative activity against Hs683 cells after 72 hrs by MTT assay; assay type: functional, cell-based, Homo sapiens, Hs 683; conditions: hs 683; method in brief: as §1
Mus musculus [17] = assay: Hematotoxicity in B6D2F1 mouse assessed as WBC count at 5 mg/kg, iv; assay type: organism-based; parameters: dose 5 mg/kg, route intravenous; conditions: in vivo
Mus musculus [18] = assay: Hematotoxicity in B6D2F1 mouse assessed as RBC count at 5 mg/kg, iv; assay type: organism-based; parameters: dose 5 mg/kg, route intravenous; conditions: in vivo
Mus musculus [19] = assay: Hematotoxicity in B6D2F1 mouse assessed as platelet count at 10 mg/kg, iv; assay type: organism-based; parameters: dose 10 mg/kg, route intravenous; conditions: in vivo
A549 = assay: Antiproliferative activity against A549 cells after 72 hrs by MTT assay; assay type: functional, cell-based, Homo sapiens; conditions: a549; method in brief: as §1
Mus musculus [20] = assay: Hematotoxicity in B6D2F1 mouse assessed as WBC count at 10 mg/kg, iv; assay type: organism-based; parameters: dose 10 mg/kg, route intravenous; conditions: in vivo
Mus musculus [21] = assay: Toxicity in B6D2F1 mouse at 120 mg/kg, ip; assay type: organism-based; parameters: dose 120 mg/kg, route intraperitoneal; conditions: in vivo
Method in brief: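 Healthy female B6D2F1 mice, 10 per group, dosed i.p. in DMSO/saline (5:95 v/v) three times weekly for five weeks at two levels set relative to MTD; sacrificed 3 days after final dose; platelet, RBC and WBC counted by Coulter counter.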

Mus musculus [22] = assay: Hematotoxicity in B6D2F1 mouse assessed as WBC count at 20 mg/kg, po; assay type: organism-based; parameters: dose 20 mg/kg, route oral; conditions: in vivo
Mus musculus [23] = assay: Hematotoxicity in B6D2F1 mouse assessed as WBC count at 10 mg/kg, po; assay type: organism-based; parameters: dose 10 mg/kg, route oral; conditions: in vivo
L1210 [24] = assay: Antitumor activity in L1210 cells xenografted B6D2F1 mouse at 120 mg/kg, ip relative to control; assay type: functional; conditions: route intraperitoneal; method in brief: as §2
L1210 [25] = assay: Antitumor activity in L1210 cells xenografted B6D2F1 mouse at 80 mg/kg, ip relative to control; assay type: functional; conditions: route intraperitoneal; method in brief: as §2
L1210 [26] = assay: Antitumor activity in L1210 cells xenografted B6D2F1 mouse at 40 mg/kg, ip relative to control; assay type: functional; conditions: route intraperitoneal; method in brief: as §2

For `CN(C)CCN1C(=O)c2cccc3cc(/N=C\c4cc(O)ccc4O)cc(c23)C1=O`, the Activity (Mus musculus [1]) was 1033 10^3 /uL, the IC50 (HCT-15) was > 10 µM and the Activity (Mus musculus [2]) was 9.92 10^6 /uL. The Activity (L1210 [3]) was 151%, the Activity (Mus musculus [4]) was 9.54 10^6 /uL and the IC50 (MCF7) was > 10 µM. For the same molecule, the Activity (L1210 [5]) was 148%, the Activity (Mus musculus [6]) was 10.22 10^6 /uL and the Activity (Mus musculus [7]) was 909 10^3 /uL. For the same molecule, the Activity (Mus musculus [8]) was 4.07 10^3 /uL, the Activity (Mus musculus [9]) was 498 10^3 /uL and the Activity (Mus musculus [10]) was 7.87 10^6 /uL. The IC50 [11] was 7.8 µM, the Activity (Mus musculus [12]) was “Toxic” and the Activity (Mus musculus [13]) was 1007 10^3 /uL. For the same molecule, the IC50 (LoVo) was 8.4 µM, the Activity (Mus musculus [14]) was “Toxic” and the MTD [15] was > 160 mg/kg. For the same molecule, the IC50 [16] was > 10 µM, the Activity (Mus musculus [17]) was 3.09 10^3 /uL and the Activity (Mus musculus [18]) was 9.48 10^6 /uL. The Activity (Mus musculus [19]) was 443 10^3 /uL, the IC50 (A549) was 9.1 µM and the Activity (Mus musculus [20]) was 3.05 10^3 /uL. For the same molecule, the Activity (Mus musculus [21]) was “Toxic”, the Activity (Mus musculus [22]) was 2.17 10^3 /uL and the Activity (Mus musculus [23]) was 2.36 10^3 /uL. For the same molecule, the Activity (L1210 [24]) was 42%, the Activity (L1210 [25]) was >300% and the Activity (L1210 [26]) was 232%.

— ChEMBL document CHEMBL1148725, “2,2,2-Trichloro-N-({2-[2-(dimethylamino)ethyl]-1,3-dioxo-2,3-dihydro-1H-benzo[de]isoquinolin- 5-yl}carbamoyl)acetamide (UNBS3157), a novel nonhematotoxic naphthalimide derivative with potent antitumor activity” (J Med Chem, 2007)
